Compound activity from PubChem.
SENP6 block = blocks the human protease SENP6; Q9GZR1; Recombinant SENP6 catalytic domain, aminoluciferin luminescence; inhibition, % at 10 µM; actives 1.8% (n = 330,000);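 active = inhibition above about 50% at the single tested dose, limit read from the data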
SENP7 block = SENP7 protease inhibition. actives 1.5% (n = 330,000). Q9BQF6. inhibition, % at 5 µM. recombinant SENP7, Z-RLRGG-aminoluciferin luminescence, 40 min;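 active = inhibition above about 50% at the single test dose, limit read from the data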
Target sequence (Q9BQF6 706-1050 limits assumed): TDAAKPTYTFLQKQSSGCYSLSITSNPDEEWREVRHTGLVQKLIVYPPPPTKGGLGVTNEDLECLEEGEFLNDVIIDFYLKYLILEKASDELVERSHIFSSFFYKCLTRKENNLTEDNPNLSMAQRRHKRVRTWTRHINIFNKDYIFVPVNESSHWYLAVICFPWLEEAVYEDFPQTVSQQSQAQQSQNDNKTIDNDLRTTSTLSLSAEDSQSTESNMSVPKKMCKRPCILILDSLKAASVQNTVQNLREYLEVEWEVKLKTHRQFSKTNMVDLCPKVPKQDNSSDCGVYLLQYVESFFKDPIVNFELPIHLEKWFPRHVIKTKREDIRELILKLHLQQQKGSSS
SENP8 block-1 = blocks human SENP8 cleavage of Nedd8 substrate; Q96LD8; recombinant SENP8, Nedd8 substrate fluorescence; inhibition, % at 20 µM; actives 0.64% (n = 360,000); in the data active = inhibition mostly above about 40%, no sharp cut-off; inactive = mostly below about 27%
SENP1 FRET inh = blocks the human SENP1 SUMO protease catalytic domain. Q9P0U3. recombinant SENP1 catalytic domain, CyPet-SUMO1-YPet FRET cleavage. inhibition, % at 10 µM. actives 0.21% (n = 360,000);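 active = inhibition at least 30% at 10 µM, raw YFP signal under a set limit, fluorescence ratio 0.5 to 1.5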
Target sequence (Q9P0U3 419-644 limits assumed): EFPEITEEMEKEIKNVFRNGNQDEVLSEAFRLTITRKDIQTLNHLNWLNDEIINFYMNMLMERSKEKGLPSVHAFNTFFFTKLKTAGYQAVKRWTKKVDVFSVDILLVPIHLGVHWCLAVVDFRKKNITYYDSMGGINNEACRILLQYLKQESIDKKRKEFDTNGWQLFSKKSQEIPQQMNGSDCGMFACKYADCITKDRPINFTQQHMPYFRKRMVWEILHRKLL
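Material: hSENP1 catalytic domain, recombinant; medium: Tris pH 8 with BME, BSA, NP40 and catalase; compound: single concentration of 10 µM compound, 0.5% DMSO final; technique: FRET read of cyan and yellow fluorescence; timing: 50 min enzyme reaction, room temperature, light-protected; reagent: SFCypet-SUMO1-SFYpet substrate at 25 nM; control set: no-enzyme low, enzyme-DMSO high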
SENP8 block-2 = inhibitors of human SENP8 protease; Q96LD8; purified SENP8, Z-RLRGG-aminoluciferin cleavage, luminescence; inhibition, % at 10 µM; actives 1.2% (n = 330,000); AID 2540; in the data active = inhibition above about 50%
SENP8 confirm = confirmation of human SENP8 protease inhibitors; Recombinant SENP8, Z-RLRGG-aminoluciferin luminescence, 60 min; inhibition, % at 12.5 µM; shares compounds with SENP7 block; AID 488912; actives 40% (n = 6,200);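 active = mean inhibition across replicates above about 50%, limit read from the data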
SENP6 conf = human SENP6 inhibition, confirmed. actives 58% (n = 6,200). recombinant SENP6, Z-RLRGG-aminoluciferin luminescence. inhibition, % at 12.5 µM. shares compounds with SENP7 block
SENP7 conf = human SENP7 inhibition, confirmed; inhibition, % at 12.5 µM; shares compounds with SENP7 block; actives 69% (n = 6,200); recombinant SENP7, Z-RLRGG-aminoluciferin luminescence, 40 min
Casp3 SENP sel = inhibits human caspase-3 in SENP selectivity test | actives 60% (n = 6,200) | purified caspase-3, Z-DEVD-aminoluciferin luminescence, 60 min | shares compounds with SENP7 block | inhibition, % at 12.5 µM;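 active = mean inhibition above about 50%, limit read from the data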
SENP luc ctr = counter-screen for SENP inhibitors: luminescence interference. shares compounds with SENP7 block. Pre-incubated SENP8/Z-RLRGG-aminoluciferin, luciferase luminescence interference. inhibition, % at 12.5 µM. actives 39% (n = 6,200);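 active = mean inhibition above about 50% when retested at one dose, limit read from the data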
Hits are given with their value. The list is not random: actives were taken first. Their share in the collection is about 2.5%.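 The calls were made as follows, unless noted: active = mean inhibition above about 50% in the one-dose retest (limit read from the data); inactive = the rest.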

`COc1ccc(-c2cc(C(=O)Nc3ccccc3)on2)cc1` gave SENP6 block 60.7, SENP7 block 86.5, SENP8 block-1 inactive, SENP1 FRET inh inactive, SENP8 block-2 inactive, SENP8 confirm inactive, SENP6 conf inactive, SENP7 conf inactive, Casp3 SENP sel inactive and SENP luc ctr inactive.
Screening CC(=O)Nc1ccc(N)cc1 returned SENP6 block inactive, SENP7 block inactive, SENP8 block-1 inactive, SENP1 FRET inh inactive and SENP8 block-2 inactive.
Screening Cc1ccc(-c2nnc(COC(=O)c3ccco3)o2)cc1 returned SENP6 block inactive, SENP7 block inactive, SENP8 block-1 inactive, SENP1 FRET inh inactive and SENP8 block-2 inactive.
`CCc1c(C)nc(N2CCN(c3ccccc3F)CC2)[nH]c1=O` gave SENP6 block inactive, SENP7 block inactive, SENP8 block-1 inactive, SENP1 FRET inh inactive and SENP8 block-2 inactive.
`C=CCN1c2ccccc2[C@]23C[C@@H](C(=O)OC)N(C(=O)NCCC)C2=NC(C(=O)OC)=C(C(=O)OC)[C@H]13` gave SENP6 block inactive, SENP7 block inactive, SENP8 block-1 inactive, SENP1 FRET inh inactive and SENP8 block-2 inactive.
`COc1ccc(CCNC(=O)C(=O)Nc2ccc3c(c2)OCO3)cc1OC` gave SENP6 block inactive, SENP7 block inactive, SENP8 block-1 inactive, SENP1 FRET inh inactive and SENP8 block-2 inactive.
Screening Cc1cccc(NC(=O)c2ccc(NCC3CCCO3)c([N+](=O)[O-])c2)c1 (stereo not given) returned SENP6 block inactive, SENP7 block inactive, SENP8 block-1 inactive, SENP1 FRET inh inactive and SENP8 block-2 inactive.
O=C(Nc1ccc2c(c1)OCO2)Nc1ccc2c(c1)OCO2 was read as SENP6 block inactive, SENP7 block inactive, SENP8 block-1 inactive, SENP1 FRET inh inactive and SENP8 block-2 inactive.
Clc1ccc(C=NN2CCCCCC2)cc1Cl was read as SENP8 block-1 inactive and SENP1 FRET inh inactive.
`COc1cc(C(=O)c2ccccc2C(=O)O)c(OC)c2c1CCCC2` gave SENP8 block-1 inactive and SENP1 FRET inh inactive.
Screening Nc1nc2ccccc2n1/N=C/c1ccc(Br)cc1 returned SENP6 block 76, SENP7 block inactive, SENP8 block-1 inactive, SENP1 FRET inh inactive, SENP8 block-2 67, SENP8 confirm 60, SENP6 conf 63, SENP7 conf 90, Casp3 SENP sel inactive and SENP luc ctr inactive.
CC(C)[C@H](NS(=O)(=O)c1ccccc1)C(=O)OCC(=O)NC(=O)c1cccn1C was read as SENP6 block 60, SENP7 block inactive, SENP8 block-1 inactive, SENP1 FRET inh inactive, SENP8 block-2 inactive, SENP8 confirm inactive, SENP6 conf inactive, SENP7 conf 68, Casp3 SENP sel 61 and SENP luc ctr inactive.
`Cc1ccc(Nc2nc3ccccc3o2)cc1F` gave SENP6 block 88, SENP7 block 87, SENP8 block-1 inactive, SENP1 FRET inh inactive, SENP8 block-2 78, SENP8 confirm 57, SENP6 conf 81, SENP7 conf 98, Casp3 SENP sel 75 and SENP luc ctr inactive.
`O=C(O)c1ccnc(SCC(=O)c2ccccc2)c1` gave SENP6 block 61, SENP7 block inactive, SENP8 block-1 inactive, SENP1 FRET inh inactive, SENP8 block-2 inactive, SENP8 confirm inactive, SENP6 conf inactive, SENP7 conf inactive, Casp3 SENP sel inactive and SENP luc ctr inactive.
Cn1c(=O)c2c(SCc3ccccn3)nc(C3CC3)nc2n(C)c1=O was read as SENP6 block inactive, SENP7 block inactive, SENP8 block-1 inactive, SENP1 FRET inh inactive and SENP8 block-2 inactive.
`Clc1ccc2nc(C(Cl)(Cl)Cl)[nH]c2c1` gave SENP8 block-1 inactive and SENP1 FRET inh inactive.
Screening COc1ccc(Nc2ncccc2C(=O)O)cc1 returned SENP6 block 57, SENP7 block inactive, SENP8 block-1 inactive, SENP1 FRET inh inactive, SENP8 block-2 inactive, SENP8 confirm inactive, SENP6 conf inactive, SENP7 conf 76, Casp3 SENP sel 81 and SENP luc ctr 63.
For Cc1nc(SCC(N)=O)[nH]c(=O)c1Cc1ccc(OC(C)C)cc1 the results were SENP6 block 63.6, SENP7 block inactive, SENP8 block-1 inactive, SENP1 FRET inh inactive, SENP8 block-2 inactive, SENP8 confirm inactive, SENP6 conf inactive, SENP7 conf inactive, Casp3 SENP sel inactive and SENP luc ctr inactive.
For O=C(/C=C/Nc1cccc(O)c1)c1ccccc1 the results were SENP6 block 97, SENP7 block 98, SENP8 block-1 inactive, SENP1 FRET inh inactive, SENP8 block-2 96, SENP8 confirm 99, SENP6 conf 99, SENP7 conf 103, Casp3 SENP sel 97 and SENP luc ctr 98.
`COc1cccc2sc(Nc3nc(-c4ccccn4)cs3)nc12` gave SENP6 block 65, SENP7 block inactive, SENP8 block-1 inactive, SENP1 FRET inh inactive, SENP8 block-2 inactive, SENP8 confirm inactive, SENP6 conf 56, SENP7 conf 85, Casp3 SENP sel inactive and SENP luc ctr inactive.
Screening COc1ccccc1CCNC(=O)c1ccc(NC(=O)CC2SC(N3CCCC3)=NC2=O)cc1 (stereo not given) returned SENP6 block inactive, SENP7 block inactive, SENP8 block-1 inactive, SENP1 FRET inh inactive and SENP8 block-2 inactive.
COc1cccc2sc(Nc3nnc(-c4cccs4)o3)nc12 was read as SENP6 block 91.8, SENP7 block 72.7, SENP8 block-1 inactive, SENP1 FRET inh inactive, SENP8 block-2 83.5, SENP8 confirm 84.2, SENP6 conf 84.0, SENP7 conf 96.7, Casp3 SENP sel 82.6 and SENP luc ctr 55.3.
Screening O=C(/C=C/c1ccccc1Cl)c1ccc(O)cc1 returned SENP6 block 89.9, SENP7 block 72.7, SENP8 block-1 inactive, SENP1 FRET inh inactive, SENP8 block-2 82.3, SENP8 confirm inactive, SENP6 conf inactive, SENP7 conf inactive, Casp3 SENP sel inactive and SENP luc ctr 55.2.
Screening CC1(C)C2CCC1(CS(=O)(=O)N1CCC(C(=O)O)CC1)C(=O)C2 (stereo not given) returned SENP6 block inactive, SENP7 block inactive, SENP8 block-1 inactive, SENP1 FRET inh inactive and SENP8 block-2 inactive.
